Measurements of several laboratories.
Target: Serine/threonine-protein kinase SIK2 (SIK2, Homo sapiens, UniProt Q9H0K1)

| Compound | test | conditions | remaining binding |
| --- | --- | --- | --- |
| O=C(Nc1c[nH]nc1C(=O)NC1CCNCC1)c1cc(F)cc(F)c1 | binding, competition with immobilised ligand | 1 µM | 100% |
| O=C(NCCCN1CCOCC1)c1ccc(Nc2nccc(-c3cc4ccccc4s3)n2)cc1 | binding, competition with immobilised ligand | 1 µM | 51% |
| F[C@@H]1CCN(c2nccc(-c3cnn4ncccc34)n2)C1 | binding | 1 µM | 100% |
| CC(=O)Nc1c(C(C)=O)c(=O)n(C)c2nc(-c3ccc(Cl)cc3Cl)c(-c3ccc(Cl)cc3)cc12 | cell-free assay, competition with immobilised ligand | 1 µM | 100% |
| Nc1ncc2c(n1)-c1c([nH]c3ccc(C#CC4CC4)cc13)CCCC2 | binding, competition with immobilised ligand | 1 µM | 81% |
| CN(CCCC(F)(F)F)c1nccc(-c2cnn3ncccc23)n1 | binding | 1 µM | 99% |
| N#Cc1ccc(Nc2ccc3[nH]c(=O)[nH]c3c2)c(Cl)c1 | cell-free assay, competition with immobilised ligand | 1 µM | 100% |
| COc1cnc(Nc2cccc(S(N)(=O)=O)c2)nc1N1CCN(c2ccccc2)CC1 | binding, competition with immobilised ligand | 1 µM | 100% |
| c1cncc(-c2cccc(Nc3nccc(NC4CCCCC4)n3)c2)c1 | binding, competition with immobilised ligand | 10 µM | 73% |
| N[C@H]1CCN(c2nccc(-c3cnn4ncccc34)n2)C1 | binding | 1 µM | 87% |
| CNCc1ccccc1-c1csc([C@H](C)Nc2nc(C)nc3cc(OC)c(OC)cc23)c1 | cell-free assay, competition with immobilised ligand | 1 µM | 100% |
| C[C@H]1CCN(c2nccc(-c3cnn4ncccc34)n2)C1 | binding | 1 µM | 100% |
| C[C@@H](c1cccc(C#N)c1)n1cc(Cl)cc(C(N)=O)c1=N | cell-free assay, competition with immobilised ligand | 1 µM | 100% |
| Cc1cnn2ncc(-c3ccnc(N(C)C)n3)c2c1 | binding | 1 µM | 100% |
| O=C(c1ccc(Nc2ncc(Cl)c(-c3ccc(Cl)s3)n2)cc1)N1CCC(N2CCCC2)CC1 | binding, competition with immobilised ligand | 1 µM | 21% |
| CC1CCCN1c1nccc(-c2cnn3ncccc23)n1 (stereo not shown) | binding | 1 µM | 90% |
| CCN1CCN(Cc2ccc(C(=O)Nc3ccc(C)c(Oc4ccc5c(c4)CC(=O)N5)c3)cc2C(F)(F)F)CC1 | binding, competition with immobilised ligand | 1 µM | 80% |
| CNC(=O)[C@@H]1CC[C@@H](n2c(-c3ccc4cnccc4c3)nc3ccc(C(=O)NCc4cccc(C(N)=O)c4)cc32)C1 | binding, competition with immobilised ligand | 1 µM | 97% |
| c1ccc(N2CCN(Cc3nc4ccccc4[nH]3)CC2)nc1 | binding, competition with immobilised ligand | 1 µM | 100% |
| O=C(c1ccc(Nc2nccc(-c3cc4ccccc4s3)n2)cc1)N1CCC(N2CCCC2)CC1 | binding, competition with immobilised ligand | 1 µM | 45% |
| CC(C)CC(=O)N1CCc2nc(-c3ccc(Br)cc3)nc(N(C)Cc3ccccc3)c2C1 | cell-free assay, competition with immobilised ligand | 0.1 µM | 100% |
| C=CC(=O)N1CCC(C(=O)NCC(=O)N2CCN(c3nc(-c4cnc(N)nc4C(F)F)nc(N4CCOCC4)n3)CC2)CC1 | binding, competition with immobilised ligand | 1 µM | 96% |
